Activity calls are given as the source filed them.
Key:
[1] = target: T1, Amyloid-beta precursor protein (Homo sapiens, UniProt P05067); test: Inhibition of amyloid beta (1 to 42) fibril formation at 10 uM after 1 hr by ThT spectrofluorometric analysis
Summary of the method: (§1)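 ThT diluted to 5 µM in 50 mM glycine buffer was then added. After 10 s of shaking, fluorescence was read at excitation 450 nm and emission 480 nm, as a measure of fibril formation.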

[2] = Cytotoxicity against mouse HT22 cells assessed as viability at 10 uM after 18 hrs by MTT assay; type: cell-based, HT-22; conditions: read-out: Activity
Summary of the method: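 HT22 murine hippocampal cells were grown in DMEM with 10% FBS at 37 °C, 5% CO2, and plated at 5×10^3 cells/well. They were switched to plain DMEM and serum-starved for 1 h before exposure to compound at 10 µM for 18 h. MTT solution (5 mg/mL) was added for 4 h at 37 °C. Cells were solubilized in 50% DMF/10% SDS (pH 4.7) for 18 h, absorbance was read at 570/630 nm, and % cytotoxicity was calculated.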

[3] = target: T1, Amyloid-beta precursor protein; test: Inhibition of amyloid beta (1 to 42) fibril formation after 1 hr by ThT spectrofluorometric analysis; summary of the method: as §1
[4] = target: T1, Amyloid-beta precursor protein; test: Inhibition of amyloid beta (25 to 35)-induced cell death in mouse HT22 cells at 10 uM after 18 hrs by MTT assay; type: cell-based; conditions: HT-22, values are per cent of control
Summary of the method: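 HT22 cells were plated at 5×10^3 cells/well, serum-starved in plain DMEM for 1 h, and pretreated with compound for 1 h. Aβ(25–35) was prepared as a 10 mM DMSO stock, diluted 10-fold in PBS, and aggregated for 1 h at room temperature. It was then added at a final 25 µM, and cells were incubated for 18 h. Viability was measured by MTT (4 h), then solubilization in DMF/SDS and absorbance at 570/630 nm.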

[5] = target: T1, Amyloid-beta precursor protein; test: Inhibition of amyloid beta (1 to 42) aggregation at 2 uM after 2 hrs by SDS-PAGE and PICUP technique
Summary of the method: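 Aβ(1–42) was monomerized in HFIP (0.5 mM), dried, and redissolved in DMSO. It was incubated at 25 µM final in PBS (pH 7.3) with compound at 2 µM final for 2 h at 37 °C. Samples were photo-cross-linked (PICUP) with ammonium persulfate and Ru(bpy)3Cl2 using three 1 s irradiations, quenched, and boiled. Products were resolved on a 10–20% tris-tricine gel and silver-stained.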

Mus musculus [6] = test: Antialzheimer activity in ICR mouse assessed as reduction in amyloid beta (1 to 42)-induced spontaneous memory loss at 100 mg/kg, po measured after 2 days by Y-maze test; type: functional; design: scale not given: the % may be the effect or the level left
Summary of the method: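 Aβ(1–42) at 10 nM in PBS (from a 250 µM DMSO stock) was aggregated at 37 °C for 6 days, then injected ICV (50 µL, 2.4 mm depth at bregma) into male ICR mice. Compound was given at 100 mg/kg po once daily, and the Y-maze test was on day 2. Each mouse explored a three-arm maze freely for 8 min. An entry counted when all four limbs were in an arm; spontaneous alternation was scored as three consecutive different-arm entries. n = 10, mean ± SEM.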

Mus musculus [7] = test: Antialzheimer activity in ICR mouse assessed as reduction in amyloid beta (1 to 42)-induced spontaneous memory loss at 100 mg/kg, po measured after 2 days by object recognition task relative to control; type: functional; design: scale not given: the % may be the effect or the level left
Summary of the method: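 Male ICR mice received ICV pre-aggregated Aβ(1–42) at 10 nM (50 µL, 2.4 mm depth at bregma), then compound at 100 mg/kg po once daily. Object recognition ran on days 2–3. Exploration was counted as the nose directed at an object within 2 cm and/or touching it, and objects were cleaned to avoid olfactory cues. Preference index = exploration time for new object / total exploration time. n = 10, mean ± SEM.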

Mus musculus [8] = test: Antialzheimer activity in ICR mouse assessed as increase in amyloid beta (1 to 42)-induced step-through latency at 100 mg/kg, po measured after 3 days by passive avoidance test; type: functional
Summary of the method: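 Male ICR mice got 50 µL of pre-aggregated Aβ(1–42) by ICV injection at 2.4 mm depth at bregma. The peptide was a 250 µM DMSO stock diluted in PBS to 10 nM and aggregated at 37 °C for 4 days. Oral compound was given at 100 mg/kg once daily, with testing on days 3–4. Training used a 0.25 mA, 3 s shock; step-through latency into the dark compartment was measured 24 h later. n = 10, mean ± SEM, t-test.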

Mus musculus [9] = test: Antialzheimer activity in amyloid beta (1 to 42)-challenged ICR mouse assessed as decrease in escape latency at 100 mg/kg, po measured after 7 days by water maze test; type: functional, organism-based; design: dose 100 mg/kg
Summary of the method: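 Male ICR mice were injected ICV with 50 µL of pre-aggregated Aβ(1–42) at 10 nM. Compound was then supplied for 7 days in pellet feed, each pellet containing 3 mg. Water maze training ran on days 3–7, and escape latency was recorded across training sessions. n = 10, mean ± SEM.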

Mus musculus [10] = test: Antialzheimer activity in po dosed ICR mouse assessed as reduction in amyloid beta (1 to 42)-induced spontaneous memory loss measured after 2 days by Y-maze test; type: functional, organism-based
Summary of the method: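 Male ICR mice were injected ICV with 50 µL of Aβ(1–42) (10 nM, aggregated at 37 °C for 6 days). Various oral doses in the 50–200 mg/kg range followed, once daily. On day 2, each mouse moved freely in a three-arm Y-maze for 8 min. An arm entry required all four limbs inside, and spontaneous alternation was derived from the entry sequence. n = 10, mean ± SEM, t-test.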

Mus musculus [11] = test: Antialzheimer activity in po dosed ICR mouse assessed as reduction in amyloid beta (1 to 42)-induced spontaneous memory loss measured after 2 days by object recognition task relative to control; type: functional, organism-based
Summary of the method: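 ICV pre-aggregated Aβ(1–42) (10 nM, 50 µL) was given to male ICR mice, followed by once-daily oral doses in the 50–200 mg/kg series. The object recognition task ran on days 2–3. Exploration was defined as nose within 2 cm of and/or touching an object. Preference index = new-object exploration time / total exploration time. n = 10, mean ± SEM, t-test.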

Mus musculus [12] = test: Antialzheimer activity in po dosed ICR mouse assessed as increase in amyloid beta (1 to 42)-induced step-through latency measured after 3 days by passive avoidance test; type: functional, organism-based
Summary of the method: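 Male ICR mice received 50 µL of 10 nM Aβ(1–42) ICV at 2.4 mm depth at bregma, after pre-aggregation at 37 °C for 4 days. Oral doses were varied over 50–200 mg/kg, given once daily. Passive avoidance ran on days 3–4 with a 0.25 mA, 3 s training shock. Step-through latency to enter the dark compartment was recorded 24 h after training. n = 10, mean ± SEM, t-test.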

[13] = target: T1, Amyloid-beta precursor protein; test: Viability of cells treated with amyloid beta (25 to 35) in mouse HT22 cells at 25 uM after 18 hrs by MTT assay; conditions: HT-22

T1 sequence (P05067 whole entry): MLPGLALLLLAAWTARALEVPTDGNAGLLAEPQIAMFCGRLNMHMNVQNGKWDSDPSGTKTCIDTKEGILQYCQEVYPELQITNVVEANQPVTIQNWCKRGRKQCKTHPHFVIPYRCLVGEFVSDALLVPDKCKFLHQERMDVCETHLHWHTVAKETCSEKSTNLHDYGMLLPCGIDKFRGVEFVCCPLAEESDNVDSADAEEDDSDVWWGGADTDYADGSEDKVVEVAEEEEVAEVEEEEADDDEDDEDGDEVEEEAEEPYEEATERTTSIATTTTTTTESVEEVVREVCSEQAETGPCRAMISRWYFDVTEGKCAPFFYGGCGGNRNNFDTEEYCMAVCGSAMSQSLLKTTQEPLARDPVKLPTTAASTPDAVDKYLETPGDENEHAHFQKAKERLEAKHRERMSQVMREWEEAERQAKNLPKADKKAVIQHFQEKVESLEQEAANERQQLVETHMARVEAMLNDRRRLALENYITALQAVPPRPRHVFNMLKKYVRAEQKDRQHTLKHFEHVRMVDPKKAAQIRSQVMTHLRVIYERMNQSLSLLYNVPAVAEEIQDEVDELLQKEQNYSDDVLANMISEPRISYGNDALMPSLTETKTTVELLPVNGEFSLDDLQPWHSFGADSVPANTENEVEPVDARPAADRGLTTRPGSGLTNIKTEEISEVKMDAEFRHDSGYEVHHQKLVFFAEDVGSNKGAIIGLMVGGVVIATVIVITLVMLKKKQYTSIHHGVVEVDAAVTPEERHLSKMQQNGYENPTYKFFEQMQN

inhibition [1] [%] | Molecule | viability at 18 h, 10 µM [2] [%] | further results
14.1 | Oc1cccc(/C=C/c2cc(/C=C/c3cccc(O)c3)ncn2)c1 | 142 | –
18.8 | COc1nc(/C=C/c2ccccc2)cc(/C=C/c2ccccc2)n1 | – | –
84.5 | COc1ccc(/C=C/c2cc(O)cc(/C=C/c3ccc(OC)c(O)c3)c2)cc1O | 73.5 | IC50 [3]: 1.6 µM
19.8 | C(=C\c1cccc(/C=C/c2ccccc2)c1)/c1ccccc1 | – | –
58.4 | Oc1ccc(/C=C/c2cccc(/C=C/c3ccc(O)cc3)c2)cc1 | 102 | –
74.2 | CN(C)c1cc(/C=C/c2cc(O)cc(/C=C/c3ccc(O)c(N(C)C)c3)c2)ccc1O | 66 | –
19.8 | Oc1cc(/C=C/c2ccccc2)cc(/C=C/c2ccccc2)c1 | – | –
11.6 | CSc1nc(/C=C/c2ccccc2)cc(/C=C/c2ccccc2)n1 | – | –
71.5 | COc1cc(/C=C/c2cccc(/C=C/c3ccc(O)c(OC)c3)c2)ccc1O | 74.8 | –
67.9 | COc1ccc(/C=C/c2cccc(/C=C/c3ccc(OC)c(O)c3)c2)cc1O | 69.5 | –
83.3 | CN(C)c1ccc(/C=C/c2cc(O)cc(/C=C/c3ccc(N(C)C)c(O)c3)c2)cc1O | 64.4 | IC50 [3]: 3.3 µM
80.7 | Oc1ccc(/C=C/c2cc(O)cc(/C=C/c3ccc(O)cc3)c2)cc1 | 37.4 | IC50 [3]: 1.6 µM
56 | CN(C)c1ccc(/C=C/c2cccc(/C=C/c3ccc(N(C)C)c(O)c3)c2)cc1O | 101 | –
47.4 | C(=C\c1cc(/C=C/c2ccccc2)ncn1)/c1ccccc1 | – | –
7.1 | Oc1cccc(/C=C/c2cc(O)cc(/C=C/c3cccc(O)c3)c2)c1 | 59.2 | –
79 | COc1cc(/C=C/c2cc(O)cc(/C=C/c3ccc(O)c(OC)c3)c2)ccc1O | 80.9 | –

Second part, the molecule before the results:

Molecule | inhibition [1] [%] | viability at 18 h, 10 µM [2] [%] | further results
COc1ccc(/C=C/c2cc(/C=C/c3ccc(OC)c(O)c3)ncn2)cc1O | 80.9 | 136 | IC50 [3]: 2.1 µM; viability, % of control [4]: 91.8%; inhibition [5]: Active; Activity (Mus musculus [6]): 72%; Activity (Mus musculus [7]): 7%; Time (Mus musculus [8]): 144 s; Activity (Mus musculus [9]): Active; Activity (Mus musculus [10]): Dose-dependent effect; Activity (Mus musculus [11]): Dose-dependent effect; Activity (Mus musculus [12]): Dose-dependent effect
COc1cc(/C=C/c2cc(/C=C/c3ccc(O)c(OC)c3)nc(SC)n2)ccc1O | 67.6 | 79 | –
COc1nc(/C=C/c2ccc(OC)c(O)c2)cc(/C=C/c2ccc(OC)c(O)c2)n1 | 55 | 98.4 | –
CSc1nc(/C=C/c2ccc(O)cc2)cc(/C=C/c2ccc(O)cc2)n1 | 67.4 | 65.3 | –
CSc1nc(/C=C/c2ccc(O)c(N(C)C)c2)cc(/C=C/c2ccc(O)c(N(C)C)c2)n1 | 78.6 | 77.3 | –
CN(C)c1ccc(/C=C/c2cc(/C=C/c3ccc(N(C)C)c(O)c3)ncn2)cc1O | 93.7 | 133 | IC50 [3]: 3.4 µM; viability, % of control [4]: 76.6%; inhibition [5]: Active; Activity (Mus musculus [6]): 67%; Activity (Mus musculus [7]): 7%; Time (Mus musculus [8]): 118 s; Activity (Mus musculus [9]): Active
CN(C)c1cc(/C=C/c2cccc(/C=C/c3ccc(O)c(N(C)C)c3)c2)ccc1O | 63.9 | 95.7 | –
COc1cc(/C=C/c2cc(/C=C/c3ccc(O)c(OC)c3)ncn2)ccc1O | 79.3 | 216 | IC50 [3]: 3.2 µM; viability, % of control [4]: 103%; inhibition [5]: Active; Activity (Mus musculus [6]): 67%; Activity (Mus musculus [7]): 13%; Time (Mus musculus [8]): 118 s; Activity (Mus musculus [9]): Active
Oc1ccc(/C=C/c2cc(/C=C/c3ccc(O)cc3)ncn2)cc1 | 64.3 | 104 | –
CSc1nc(/C=C/c2ccc(N(C)C)c(O)c2)cc(/C=C/c2ccc(N(C)C)c(O)c2)n1 | 88.8 | 85.3 | IC50 [3]: 1.1 µM
CN(C)c1cc(/C=C/c2cc(/C=C/c3ccc(O)c(N(C)C)c3)ncn2)ccc1O | 83.5 | 146 | IC50 [3]: 3.7 µM; viability, % of control [4]: 85.3%; inhibition [5]: Active; Activity (Mus musculus [6]): 67%; Activity (Mus musculus [7]): inactive; Time (Mus musculus [8]): 118 s; Activity (Mus musculus [9]): Active
COc1ccc(/C=C/c2cc(/C=C/c3ccc(OC)c(O)c3)nc(SC)n2)cc1O | 75.2 | 78.8 | –
H-GSNKGAIIGLC-OH | – | – | viability [13]: 56%
COc1nc(/C=C/c2ccc(O)c(OC)c2)cc(/C=C/c2ccc(O)c(OC)c2)n1 | 68 | 75.2 | –
COc1nc(/C=C/c2ccc(O)cc2)cc(/C=C/c2ccc(O)cc2)n1 | 67.4 | 101 | –
Oc1cccc(/C=C/c2cccc(/C=C/c3cccc(O)c3)c2)c1 | – | 47 | –
COc1nc(/C=C/c2cccc(O)c2)cc(/C=C/c2cccc(O)c2)n1 | – | 45.9 | –
COc1nc(/C=C/c2ccc(O)c(N(C)C)c2)cc(/C=C/c2ccc(O)c(N(C)C)c2)n1 | 74.1 | 96.6 | viability, % of control [4]: 59%
COc1nc(/C=C/c2ccc(N(C)C)c(O)c2)cc(/C=C/c2ccc(N(C)C)c(O)c2)n1 | 90.4 | 101 | IC50 [3]: 0.8 µM; viability, % of control [4]: 67.4%
CSc1nc(/C=C/c2cccc(O)c2)cc(/C=C/c2cccc(O)c2)n1 | – | 43.7 | –

Source: ChEMBL document CHEMBL2057119, “Small molecules that protect against β-amyloid-induced cytotoxicity by inhibiting aggregation of β-amyloid” (Bioorg Med Chem, 2012)
